For assay [1], the system named is Acinetobacter baumannii. The experiment in a line: Antimicrobial activity against extended spectrum beta-lactamase and carbapenemase producing Acinetobacter baumannii L185 incubated for 48 hrs by microdilution broth method. Format: functional, organism-based. Put shortly:
(§1)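 Stocks in DMSO were diluted at least 10-fold into Mueller-Hinton broth, then 2-fold serially diluted in MH from 500 to 15.6 μg/ml. Bacteria were added, with DMSO-only dilution controls, and incubated at 37 °C for 48 h. Growth was scored at 24 and 48 h. MIC was the lowest concentration with no growth. Run in quadruplicate.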
On the technique in general: Broth dilution looks for growth in wells or tubes with falling amounts of substance.

For assay [2], the system named is Escherichia coli. The experiment in a line: Antimicrobial activity against extended spectrum beta-lactamase and carbapenemase producing Escherichia coli ESBL L108 incubated for 48 hrs by microdilution broth method. The assay is classed as functional, organism-based. A digest of the protocol:
as §1

Assay [3] deals with Citrobacter freundii. The experiment in a line: Antimicrobial activity against AmpC producing Citrobacter freundii CITRO 21 incubated for 48 hrs by microdilution broth method. The assay is classed as functional, organism-based. A digest of the protocol: as §1
The subject of assay [4] is Pseudomonas aeruginosa. The experiment in a line: Antimicrobial activity against Pseudomonas aeruginosa ATCC 27853 incubated for 48 hrs by microdilution broth method. Format: functional, organism-based. Put shortly: as §1
The test system of assay [5] is Escherichia coli. Kind of assay: Antimicrobial activity against broad spectrum beta-lactamase producing Escherichia coli MISC 206 incubated for 48 hrs by microdilution broth method. Format: functional, organism-based. Put shortly:
as §1

Assay [6] has as its system Klebsiella pneumoniae. Kind of assay: Antimicrobial activity against extended spectrum beta-lactamase and carbapenemase producing Klebsiella pneumoniae ESBL L174 incubated for 48 hrs by microdilution broth method. Format: functional, organism-based. A digest of the protocol:
as §1

Assay [7] has as its system Citrobacter freundii. The experiment in a line: Antimicrobial activity against extended spectrum beta-lactamase producing Citrobacter freundii Citro 314 incubated for 48 hrs by microdilution broth method. Format: functional, organism-based. A digest of the protocol:
as §1

For assay [8], the system named is Enterococcus faecalis. The experiment in a line: Antimicrobial activity against Enterococcus faecalis ATCC 29212 incubated for 48 hrs by microdilution broth method. Format: functional, organism-based. A digest of the protocol:
as §1

Assay [9] concerns Klebsiella pneumoniae. Kind of assay: Antimicrobial activity against AmpC producing Klebsiella pneumoniae KLEB 249 incubated for 48 hrs by microdilution broth method. The assay is classed as functional, organism-based. A digest of the protocol: as §1
For assay [10], the system named is Klebsiella pneumoniae. Kind of assay: Antimicrobial activity against AmpC producing Klebsiella pneumoniae MISC 304 incubated for 48 hrs by microdilution broth method. The assay is classed as functional, organism-based. Put shortly: as §1
The test system of assay [11] is Acinetobacter baumannii. The experiment in a line: Antimicrobial activity against extended spectrum beta-lactamase and carbapenemase producing Acinetobacter baumannii L186 incubated for 48 hrs by microdilution broth method. The assay is classed as functional, organism-based. Put shortly:
as §1

Assay [12] relates to Acinetobacter baumannii. The experiment in a line: Antimicrobial activity against extended spectrum beta-lactamase and carbapenemase producing Acinetobacter baumannii L187 incubated for 48 hrs by microdilution broth method. Format: functional, organism-based. Put shortly:
as §1

Assay [13] deals with Moraxella catarrhalis. Kind of assay: Bactericidal activity against Moraxella catarrhalis clinical isolates incubated for 48 hrs by microdilution broth method and standard plating method. Format: functional. A digest of the protocol:
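Broth microdilution in Mueller-Hinton broth, 2-fold series from 500 to 15.6 μg/ml, with DMSO-only controls, 37 °C for 48 h. Wells showing no growth were plated (10 μL) on MH agar. MBC was the lowest concentration giving no growth on plating. Run in quadruplicate.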

Assay [14] concerns Stenotrophomonas maltophilia. Kind of assay: Antimicrobial activity against metallo beta-lactamases producing Stenotrophomonas maltophilia GM24 incubated for 48 hrs by microdilution broth method. The assay is classed as functional, organism-based. Put shortly:
as §1

The test system of assay [15] is Moraxella catarrhalis. The experiment in a line: Antimicrobial activity against Moraxella catarrhalis clinical isolates incubated for 48 hrs by microdilution broth method. The assay is classed as functional. Put shortly: as §1
Assay [16] relates to Escherichia coli. The experiment in a line: Antimicrobial activity against broad spectrum beta-lactamase producing Escherichia coli GB 8 incubated for 48 hrs by microdilution broth method. The assay is classed as functional, organism-based. Put shortly: as §1
For assay [17], the system named is Escherichia coli. Kind of assay: Antimicrobial activity against Escherichia coli ATCC 25922 incubated for 48 hrs by microdilution broth method. Format: functional, organism-based. Put shortly:
as §1

Assay [18] concerns Escherichia coli. Kind of assay: Antimicrobial activity against extended spectrum beta-lactamase producing Escherichia coli MISC 262 incubated for 48 hrs by microdilution broth method. Format: functional, organism-based. Put shortly:
as §1

For assay [19], the system named is Escherichia coli. The experiment in a line: Antimicrobial activity against extended spectrum beta-lactamase and carbapenemase producing Escherichia coli ESBL L109 incubated for 48 hrs by microdilution broth method. Format: functional, organism-based. A digest of the protocol:
as §1

For assay [20], the system named is Mycobacterium tuberculosis. The experiment in a line: Antimicrobial activity against Mycobacterium tuberculosis H37Rv incubated for 48 hrs by microdilution broth method. Format: functional.
In assay [21] the test system is Staphylococcus aureus. The experiment in a line: Antimicrobial activity against Staphylococcus aureus ATCC 25923 incubated for 48 hrs by microdilution broth method. Format: functional, organism-based. A digest of the protocol:
as §1

For assay [22], the system named is Klebsiella pneumoniae. The experiment in a line: Antimicrobial activity against extended spectrum beta-lactamase and carbapenemase producing Klebsiella pneumoniae KPC L133 incubated for 48 hrs by microdilution broth method. The assay is classed as functional, organism-based. Put shortly:
as §1

The structures appear in SMILES notation. Values after ≈ are worked out from the molar mass of the structure shown. Active and inactive are the calls of the source. The calls are words filed in the database; no cut-off is given here.

With `O=C1CC(Sc2ccccc2)N1C(=O)NCc1ccccc1` (racemic), the MIC entry in [1], in assay [2], in assay [3], in assay [4], in assay [5] and in assay [6] was “inactive” each time. The MIC result in assay [7], in assay [8], in assay [9], in assay [10], in assay [11] and in assay [12] was “inactive” throughout. Moreover, the MIC result in [14], in [16], in assay [17], in [18], in assay [19] and in assay [21] was “inactive” in each case. The MIC (commonly the lowest concentration that inhibits growth of the organism) in [22] is “inactive”. In [13], the minimal bactericidal concentration (MBC) (commonly the lowest tested concentration that kills the bacteria rather than only halting them) is 12.5 µg/mL (≈ 40 µM). In addition, the MIC in assay [15] was found to be 12.5 µg/mL (≈ 40 µM); in [20], 6.25 µg/mL (≈ 20 µM).

Take `O=C1CC(Sc2ccccc2F)N1C(=O)NCc1ccccc1` (racemic): the MIC result in assay [1], in assay [2], in [3], in assay [4], in assay [5] and in assay [6] was “inactive” each time. Also, the MIC entry in assay [7], in assay [8], in assay [9], in [10], in assay [11] and in [12] was “inactive” throughout. Also, the MIC entry in assay [14], in assay [16], in [17], in assay [18], in assay [19] and in assay [21] was “inactive” in each case. For the same compound, the MIC entry in assay [22] is “inactive”. For the same compound, the minimum bactericidal concentration (MBC) in [13] came to 50 µg/mL (≈ 151 µM). Also, the MIC was 25 µg/mL (≈ 75.7 µM) in [15] and 3.13 µg/mL (≈ 9.47 µM) in [20].

As to `O=C1CC(Sc2cccc(F)c2)N1C(=O)NCc1ccccc1` (racemic), the MIC entry in assay [1], in assay [2], in assay [3], in assay [4], in assay [5] and in assay [6] was “inactive” throughout. The MIC result in assay [7], in [8], in assay [9], in assay [10], in assay [11] and in [12] was “inactive” in each case. Moreover, the MIC result in [14], in assay [16], in [17], in [18], in assay [19] and in assay [21] was “inactive” throughout. The MIC result in assay [22] was “inactive”. In [13], this compound gave an MBC of 100 µg/mL (≈ 303 µM). Moreover, the MIC in [15] amounted to 25 µg/mL (≈ 75.7 µM).

For `O=C1CC(Sc2ccc(F)cc2)N1C(=O)NCc1ccccc1` (racemic), the MIC entry in assay [1], in [2], in assay [3], in assay [4], in assay [5] and in [6] was “inactive” in each case. Also, the MIC result in [7], in assay [8], in [9], in assay [10], in assay [11] and in assay [12] was “inactive” each time. Moreover, the MIC result in [14], in assay [16], in assay [17], in assay [18], in assay [19] and in assay [21] was “inactive” throughout. Also, the MIC result in assay [22] was “inactive”. In assay [13], this compound showed a minimal bactericidal concentration (MBC) of 25 µg/mL (≈ 75.7 µM). The values for the minimum inhibitory concentration (MIC) in [15] and in [20] were 25 µg/mL (≈ 75.7 µM) and 6.25 µg/mL (≈ 18.9 µM), respectively.

In the case of `O=C1CC(Sc2ccc(F)c(F)c2)N1C(=O)NCc1ccccc1` (racemic), the MIC result in assay [1], in assay [2], in [3], in [4], in assay [5] and in assay [6] was “inactive” each time. Also, the MIC result in [7], in assay [8], in [9], in [10], in [11] and in assay [12] was “inactive” each time. Besides, the MIC entry in assay [14], in assay [16], in assay [17], in assay [18], in [19] and in [21] was “inactive” each time. Also, the MIC result in assay [22] was “inactive”. Moreover, in assay [13], the minimum bactericidal concentration (MBC) was determined as 25 µg/mL (≈ 71.8 µM). Besides, the MIC in [15] stood at 12.5 µg/mL (≈ 35.9 µM); in assay [20] it was 6.25 µg/mL (≈ 17.9 µM).

Turning to `O=C1CC(Sc2cccc(C(F)(F)F)c2)N1C(=O)NCc1ccccc1` (racemic), the MIC entry in assay [1], in assay [2], in [3], in assay [4], in assay [5] and in [6] was “inactive” in each case. The MIC entry in assay [7], in assay [8], in assay [9], in assay [10], in [11] and in assay [12] was “inactive” each time. Further, the MIC entry in [14], in assay [16], in [17], in [18], in assay [19] and in assay [21] was “inactive” each time. Also, in assay [22], the MIC entry was “inactive”. Also, the MBC in [13] turned out to be 6.25 µg/mL (≈ 16.4 µM). Moreover, the MIC in [15] turned out to be 3.12 µg/mL (≈ 8.22 µM); in assay [20], 25 µg/mL (≈ 65.7 µM).

Turning to `O=C1CC(Sc2ccc(C(F)(F)F)cc2)N1C(=O)NCc1ccccc1` (racemic), the MIC entry in assay [1], in assay [2], in [3], in assay [4], in assay [5] and in assay [6] was “inactive” each time. Further, the MIC result in assay [7], in assay [8], in [9], in assay [10], in [11] and in assay [12] was “inactive” each time. In addition, the MIC result in [14], in [16], in assay [17], in assay [18], in [19] and in [21] was “inactive” in each case. Further, in assay [22], the MIC result is “inactive”. Further, the minimum bactericidal concentration (MBC) in [13] stood at 12.5 µg/mL (≈ 32.9 µM). Moreover, the MIC in [15] amounted to 1.62 µg/mL (≈ 4.27 µM); in assay [20], 12.5 µg/mL (≈ 32.9 µM).

For `O=C1CC(Sc2cc(C(F)(F)F)cc(C(F)(F)F)c2)N1C(=O)NCc1ccccc1` (racemic), the MIC result in [1], in assay [2], in assay [3], in assay [4], in [5] and in assay [6] was “inactive” throughout. In addition, the MIC entry in [7], in assay [8], in assay [9], in [10], in [11] and in assay [12] was “inactive” throughout. The MIC result in assay [14], in [16], in [17], in assay [18], in [19] and in [21] was “inactive” throughout. Moreover, the MIC result in assay [22] is “inactive”. In [13], this compound came in with a minimal bactericidal concentration (MBC) of 6.25 µg/mL (≈ 13.9 µM). In addition, the MIC in assay [15] and in assay [20] was 6.25 µg/mL (≈ 13.9 µM) each time.
